OX1R antag-1 = blocks the human orexin 1 receptor. O43613. CHO/OX1R cells, Fluo-8 calcium fluorescence, orexin A. inhibition, % at 5 µM. actives 0.43% (n = 330,000);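 active = inhibition above its plate's threshold, mean inhibition of all tested compounds on the plate plus 3 SD, cut at about 37% in these data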;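 note: 0% = orexin A challenge wells and 100% = SB-334867-A antagonist wells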
OX1R antag-2 = antagonists of human orexin 1 receptor (OX1R); O43613; inhibition, % at 6.6 µM; actives 1.8% (n = 330,000); AID 485270; OX1R-expressing cells, FRET antagonist read-out; in the data active = inhibition mostly above about 38%, no sharp cut-off; inactive = mostly below about 40%;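 note: 0% = agonist challenge alone and 100% = reference antagonist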
TRPN1 ag = zebrafish TRPN1 (NompC) channel agonism; activation, % at 3 µM; AID 1424; HEK293 zebrafish TRPN1-YFP, Fluo-8 calcium fluorescence; 100% = response to 87 µM carbachol; actives 0.18% (n = 220,000);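 active = activation above its plate's cutoff, the mean activation of test wells on that plate plus 3 SD, cut at about 19% in these data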;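 note: 0% = DMSO alone and 100% = 87 µM carbachol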
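Assay system: Zebrafish TRPN1-YFP in HEK293 cells | Incubation: Dye loading 1 h at 37 °C, then 30 min room temperature | Measured by: Kinetic Fluo-8 fluorescence, ex 470-495, em 515-575 nm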
CHO parental Ca = signal in parental CHO cells, OX1R antagonist counter-screen; parental CHO-K1, ATP-induced calcium, Fluo-8 fluorescence; actives 0.63% (n = 330,000); inhibition, % at 5.6 µM;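 active = inhibition above that plate's mean sample inhibition plus 3 SD, cut at about 26% in these data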;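 note: 0% = ATP-challenged DMSO wells and 100% = DMSO wells without ATP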
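Test system: untransfected parental CHO cell line; also added: ATP stimulus; dosing: 5.6 µM, single dose; signal: calcium-sensitive Fluo-8 fluorescence; measure: percent inhibition of ATP-evoked calcium rise, normalized to controls; benchmarks: low control ATP plus DMSO, high control DMSO only; replication: one well per compound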
GPR7 antag = blocks human GPR7 receptor signaling; AID 1861; P48145; inhibition, % at 4.4 µM; actives 1.1% (n = 290,000); GPR7-expressing cells, fluorescence antagonist assay; in the data active = inhibition above about 16%, passing the limit was not always enough;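 note: cells stimulated with the agonist NPW; 0% = agonist with vehicle and 100% = vehicle without agonist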
Target sequence (P48145 whole entry, looked up): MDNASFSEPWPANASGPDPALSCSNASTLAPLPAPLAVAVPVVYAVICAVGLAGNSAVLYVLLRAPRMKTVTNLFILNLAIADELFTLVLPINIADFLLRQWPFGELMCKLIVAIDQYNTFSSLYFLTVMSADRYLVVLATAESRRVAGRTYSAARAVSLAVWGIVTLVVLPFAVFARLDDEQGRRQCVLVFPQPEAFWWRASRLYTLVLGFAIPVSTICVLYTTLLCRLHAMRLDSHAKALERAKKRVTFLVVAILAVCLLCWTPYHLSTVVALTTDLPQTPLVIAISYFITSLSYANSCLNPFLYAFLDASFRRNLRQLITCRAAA
TRPML3 agonist = activates the human TRPML3 channel | Q8TDD5 | HEK293 TRPML3-YFP, Fluo-8 calcium fluorescence; 100% = the carbachol control signal | activation, % at 3 µM | actives 0.29% (n = 220,000);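 active = activation above its plate's cutoff, the mean activation of the plate's test wells plus 3 SD, cut at about 12% in these data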;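 note: 0% = DMSO only wells and 100% = carbachol wells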
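Test system: TRPML3-YFP stable HEK293 cells. Doses: single point at 3 µM. Incubation: dye loading 1 h 37 °C then 30 min ambient, 125 s read. Signal: Fluo-8 calcium dye fluorescence, ex 470-495, em 515-575 nm. Measure: percent activation from peak-to-basal fluorescence ratio, scaled between DMSO and carbachol.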
* marks the source's active call; other numbers are inactive results; . = no result given. In the library only some 3.2% were active in any assay of this set; here they are far more common.

SMILES	OX1R antag-1	OX1R antag-2	TRPN1 ag	CHO parental Ca	GPR7 antag	TRPML3 agonist
CC1(C)Cc2c(sc(NC(=O)c3ccc(C(=O)c4ccccc4)cc3)c2C(N)=O)C(C)(C)N1	28	3	.	29*	17	.
CS(=O)(=O)c1cc([N+](=O)[O-])c(Sc2nc3ccccc3[nH]2)c([N+](=O)[O-])c1	22	39*	0	32*	-15	1
CSc1cccc(NC(=O)CN(C)S(=O)(=O)c2ccccc2)c1	7	50*	-2	-14	-16	-1
CC1(C)N([O-])c2cc([N+](=O)[O-])ccc2[N+]1=O	14	53*	-2	-1	-4	1
Cc1cccc(Nc2ncnc(N)c2[N+](=O)[O-])n1	-12	56*	0	0	-4	1
CC(=O)N1CCc2cc(N=NC3=C(O)CC(C)(C)CC3=O)ccc21	-5	56*	2	3	-7	1
COc1ccc(-c2ccc(=O)n(Cc3cccc([N+](=O)[O-])c3)n2)cc1	-6	31	1	4	39*	1
Cc1ccc(N/C=C(\C#N)S(=O)(=O)c2ccccc2)cc1	-28	23	-1	-17	-6	0
O=C(Nc1ccc(S(=O)(=O)N2CCOCC2)cc1)c1ccc(CN2CCc3ccccc3C2)cc1	69*	47	10	51*	9	4
Cn1c(=O)c2c(n(C)c1=O)=NC1(CCCCC1)ON=2	-15	71*	0	2	9	0
C=C(C)C(O)CC/C(C)=C/Cc1c(O)ccc(C(=O)/C=C/c2ccc(O)cc2)c1O (centres undefined)	30	2	.	31*	.	.
O=C(Cc1ccccc1)Nc1ccnn1C1CCN(Cc2nccs2)CC1	-20	-6	.	-23	-5	.
CCCOc1ccc(OC(=O)c2ccc(Br)o2)cc1	67*	32	0	56*	2	0
NC(=O)C1CCN(c2nc(-c3ccc(F)cc3)cs2)CC1	-4	57*	.	-6	.	.
O=C(N=C1SC2CS(=O)(=O)CC2N1c1ccc(Cl)c(Cl)c1)C1CCCO1 (centres undefined)	-22	12	.	-16	-10	.
Nc1cc(N)nc(SCC(=O)NCC2CCCO2)n1 (centres undefined)	-15	9	1	-1	0	1
CCN(CC)CC(=O)NC12CC3CC(CC(C3)C1)C2	-7	3	0	-10	12	0
CC(C)C(NC(=O)c1ccccc1F)C(=O)NCCCn1ccnc1 (centres undefined)	-2	6	.	-2	.	.
COc1ccc(-n2nc3ccccc3n2)cc1	-9	0	-2	-14	7	-1
CN(C(=O)COC(=O)/C=C/c1cccs1)C1CCCCC1	-10	10	.	-18	.	.
COc1cccc(CN2CCN(CC#Cc3ccccc3)CC2CCO)c1 (centres undefined)	.	.	.	.	-9	.
COc1ccc(CCNCc2csc3nc4ccccc4n23)cc1OC	29	53*	2	27	6	0
CCn1nc(C(=O)Nc2ccccc2C)c(Cl)c1Cl	-19	19	-2	-7	-5	-1
O=C(/C=C/c1ccc([N+](=O)[O-])cc1)NCC1CCCO1 (centres undefined)	-12	59*	0	-12	-5	0
CCc1nnc(N/N=C/c2ccc(O)c(OC)c2)n1N	-1	59*	.	1	-4	.
CCNC(=O)NC(=O)c1csc([N+](=O)[O-])c1	-11	40*	2	-14	-5	1
O=[N+]([O-])c1ccc(Oc2ncccn2)cc1	-6	45*	.	-8	.	.
NS(=O)(=O)c1ccc(CCNC(=O)CSc2ccsc2[N+](=O)[O-])cc1	-13	44*	0	-18	0	0
CCn1c2ccccc2c2cc(NC(=O)c3ccccc3[N+](=O)[O-])ccc21	8	24	-1	-2	5	0

Assay outcomes: PubChem BioAssay, The Scripps Research Institute Molecular Screening Center
